Measurements published in ChEMBL document CHEMBL4725276, “Strategies towards potent trypanocidal drugs: Application of Rh-catalyzed [2 + 2 + 2] cycloadditions, sulfonyl phthalide annulation and nitroalkene reactions for the synthesis of substituted quinones and their evaluation against Trypanosoma cruzi” (Bioorg Med Chem, 2020).

What was measured:
[1] = test system: Trypanosoma cruzi; assay: Trypanocidal activity against Trypanosoma cruzi Y strain bloodstream trypomastigotes isolated from infected Albino Swiss mouse assessed as lysis of parasite in presence of 5 % mouse blood incubated for 24 hrs by Neubauer chamber method; type: functional, organism-based
Outline: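 Y-strain bloodstream trypomastigotes were isolated from infected mice at peak parasitemia by differential centrifugation and suspended at 10x10⁶ parasites/mL in DMES. They were mixed 1:1 with compound prepared at 2x final (DMSO final ≤0.1%) and incubated 24 h at 4 °C with 5% mouse blood, with benznidazole as control.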

[2] = Selectivity index, ratio of LD50 for cytotoxicity against albino Swiss mouse peritoneal macrophages to IC50 for Trypanocidal activity against Trypanosoma cruzi Y strain bloodstream trypomastigotes isolated from infected albino Swiss mouse in presence of 5 % mouse blood; type: toxicity; settings: read-out: Selectivity Index
Outline: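 Combines the macrophage LD₅₀/24 h with the trypanocidal IC₅₀/24 h, parasite assay run in 5% mouse blood at 4 °C. Y strain bloodstream trypomastigotes from infected Albino Swiss mice (peak parasitemia, differential centrifugation) were suspended at 10x10⁶/mL in DMES. They were mixed 1:1 with compound at twice the final concentration (DMSO ≤0.1% final) for 24 h. Neubauer chamber counts; IC₅₀ is 50% lysis; mean ± SD of at least three independent experiments.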

[3] = Cytotoxicity against albino Swiss mouse Peritoneal macrophages in presence of 5 % mouse blood incubated for 24 hrs by PrestoBlue dye based fluorescence assay; type: cell-based, Peritoneal macrophage; settings: read-out: LD50
Outline: (§1)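 Primary peritoneal macrophages from Albino Swiss mice, 2.5 x 10⁴ cells/well in RPMI-1640 (pH 7.2, 10% foetal bovine serum, 2 mM glutamine), preincubated 24 h at 37 °C. Treated in fresh supplemented medium for 24 h at 37 °C. PrestoBlue added, 2 h incubation, read at 560 and 590 nm. LC₅₀/24 h is the concentration damaging 50% of cells, from reduction relative to untreated cells.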

[4] = test system: Trypanosoma cruzi; assay: Trypanocidal activity against Trypanosoma cruzi Y strain bloodstream trypomastigotes isolated from infected Albino Swiss mouse assessed as lysis of parasite in absence of mouse blood incubated for 24 hrs by Neubauer chamber method; type: functional, organism-based
Outline: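 Bloodstream trypomastigotes (Y strain) were taken from mice at peak parasitemia by differential centrifugation and resuspended at 10x10⁶/mL in DMES. Equal volumes of suspension and compound at twice final concentration (DMSO final ≤0.1%) were incubated 24 h at 37 °C with no blood added, with benznidazole as control.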

[5] = Selectivity index, ratio of LD50 for cytotoxicity against albino Swiss mouse peritoneal macrophages to IC50 for Trypanocidal activity against Trypanosoma cruzi Y strain bloodstream trypomastigotes isolated from infected albino Swiss mouse in absence of mouse blood; type: toxicity; settings: read-out: Selectivity Index
Outline: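 Combines the macrophage LD₅₀/24 h with the trypanocidal IC₅₀/24 h, parasite assay run without blood at 37 °C. Y strain bloodstream trypomastigotes were taken from infected Albino Swiss mice at peak parasitemia by differential centrifugation, at 10x10⁶/mL in DMES. They were mixed 1:1 with compound at twice the final concentration (DMSO ≤0.1% final) for 24 h. Neubauer counts; IC₅₀ is 50% lysis.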

[6] = test system: Trypanosoma cruzi; assay: Potency index, ratio of benznidazole IC50 to compound IC50 for trypanocidal activity against Trypanosoma cruzi Y strain bloodstream trypomastigotes isolated from infected Albino Swiss mouse assessed as lysis of parasite in presence of 5 % mouse blood incubated for 24 hrs by Neubauer chamber method; type: functional
[7] = Cytotoxicity against albino Swiss mouse Peritoneal macrophages in absence of mouse blood incubated for 24 hrs in absence of mouse blood by PrestoBlue dye based fluorescence assay; type: cell-based, Peritoneal macrophage; settings: read-out: LD50; outline: as §1

| SMILES | IC50 [1] [µM] | further results |
| --- | --- | --- |
| COc1ccc(-n2cc(-c3ccccc3)c3c2C(=O)c2ccccc2C3=O)cc1 | > 500 |  |
| COc1ccc(-n2cc(-c3ccc(Cl)cc3)c3c2C(=O)c2ccccc2C3=O)cc1 | > 500 |  |
| Cc1ccc(-c2cn(-c3cccc(Br)c3)c3c2C(=O)c2ccccc2C3=O)cc1 | > 500 |  |
| O=C1c2ccccc2C(=O)c2c(-c3ccc(F)cc3)coc21 | > 500 |  |
| O=C1c2ccccc2C(=O)c2c(-c3ccccc3[N+](=O)[O-])coc21 | > 500 |  |
| COc1ccc(-n2cc(-c3ccc(C)cc3)c3c2C(=O)c2ccccc2C3=O)cc1 | > 500 |  |
| COc1ccc(-c2cn(-c3ccc(Cl)cc3)c3c2C(=O)c2ccccc2C3=O)cc1 | > 500 |  |
| CSc1ccc(-c2coc3c2C(=O)c2ccccc2C3=O)cc1 | > 500 |  |
| Cc1ccc(-c2cn(-c3ccc(C)cc3)c3c2C(=O)c2ccccc2C3=O)cc1 | > 500 |  |
| COc1ccc(-c2cn(-c3ccc(OC)cc3)c3c2C(=O)c2ccccc2C3=O)cc1 | > 500 |  |
| COc1ccc(-c2cn(-c3ccccc3)c3c2C(=O)c2ccccc2C3=O)cc1 | > 500 |  |
| Cc1ccc(-c2cn(-c3ccc(Br)cc3)c3c2C(=O)c2ccccc2C3=O)cc1 | > 500 |  |
| O=C1c2ccccc2C(=O)c2c(-c3ccc(Br)cc3)coc21 | > 500 |  |
| COc1ccc(-n2cc(-c3ccc(F)cc3)c3c2C(=O)c2ccccc2C3=O)cc1 | > 500 |  |
| COc1ccc(-c2cn(-c3ccc(F)cc3)c3c2C(=O)c2ccccc2C3=O)cc1 | > 500 |  |
| COc1ccc(-c2coc3c2C(=O)c2ccccc2C3=O)cc1 | > 500 |  |
| COc1ccc(-n2cc(-c3ccco3)c3c2C(=O)c2ccccc2C3=O)cc1 | > 500 |  |
| O=C1c2ccccc2C(=O)c2c(-c3cccs3)coc21 | > 500 |  |
| O=C1c2ccccc2C(=O)c2c1oc1ccccc21 | > 500 |  |

| SMILES | IC50 [1] [µM] | further results |
| --- | --- | --- |
| COC(=O)C1(C(=O)OC)Cc2cc3c(cc2C1)C(=O)C(c1ccccc1OC)=CC3=O | 102 |  |
| COC(=O)C1(C(=O)OC)Cc2cc3c(c(O)c2C1)C(=O)C=C(OC)C3=O | > 500 |  |
| COC(=O)C1(C(=O)OC)Cc2cc3c(cc2C1)C(=O)C(c1ccccc1)=CC3=O | 369 |  |
| Cc1ccc(S(=O)(=O)n2c3ccccc3c3c(-c4ccccc4)c4c(cc32)C(=O)C=CC4=O)cc1 | 122 |  |
| COC(=O)C1(C(=O)OC)Cc2cc3c(cc2C1)C(=O)C(Cl)=CC3=O | 56.6 | selectivity ratio [2]: 0.09; CC50 at 24 h [3]: 5 µM |
| CC(=O)CCC1=C(c2ccco2)C(=O)c2ccccc2C1=O | > 500 |  |
| Cc1cc2oc3c(c2cc1C)C(=O)c1ccccc1C3=O | > 500 |  |
| COC(=O)C1(C(=O)OC)Cc2c(O)c3c(c(O)c2C1)C(=O)C(OC)=CC3=O | > 500 |  |
| COC1=CC(=O)c2cc3c(c(-c4ccc5c(c4)OCO5)c2C1=O)COC3=O | > 500 |  |
| Cc1ccc2oc3c(c2c1)C(=O)c1ccccc1C3=O | > 500 |  |
| O=C1C=CC(=O)c2c1cc1oc3ccccc3c1c2-c1ccccc1 | 247 |  |
| COC(=O)C1(C(=O)OC)Cc2cc3c(cc2C1)C(=O)C(N(C)c1ccccc1)=CC3=O | > 500 |  |
| CCCCc1c2c(c(CCCC)c3c1C(=O)C=CC3=O)CN(S(=O)(=O)c1ccc(C)cc1)C2 | > 500 |  |
| COC(=O)C1(C(=O)OC)Cc2c(c(-c3ccccc3)c3c(c2-c2ccccc2)C(=O)C=CC3=O)C1 | 2.5 | selectivity ratio [2]: 0.6; CC50 at 24 h [3]: 1.6 µM; IC50 [4]: 0.44 µM; selectivity ratio [5]: 3.7 |
| CCOc1cccc2c3c(oc12)C(=O)c1ccccc1C3=O | > 500 |  |
| Cc1ccc(S(=O)(=O)N2Cc3cc4c(cc3C2)C(=O)C=CC4=O)cc1 | > 500 |  |
| CCCCn1cc(-c2ccc(Cl)cc2)c2c1C(=O)c1ccccc1C2=O | > 500 |  |
| COC(=O)C1(C(=O)OC)Cc2cc3c(cc2C1)C(=O)C(I)=CC3=O | 51.3 | selectivity ratio [2]: 0.03; CC50 at 24 h [3]: 1.6 µM |
| CC(=O)CCC1=C(c2ccc(F)cc2)C(=O)c2ccccc2C1=O | 114 | CC50 at 24 h [3]: 65.4 µM |

| SMILES | IC50 [1] [µM] | further results |
| --- | --- | --- |
| COC(=O)C1(C(=O)OC)Cc2c(c(-c3ccc(OC)cc3)c3c(c2-c2ccc(OC)cc2)C(=O)C=CC3=O)C1 | 2.3 | selectivity ratio [2]: 0.81; CC50 at 24 h [3]: 1.9 µM; IC50 [4]: 0.14 µM; selectivity ratio [5]: 13.9 |
| O=C1C=CC(=O)c2cc3c(cc21)CCC3 | 49.2 | selectivity ratio [2]: 0.03; CC50 at 24 h [3]: 1.7 µM; Ratio IC50 [6]: 2 |
| COC(=O)C1(C(=O)OC)Cc2c(c(-c3ccc(F)cc3)c3c(c2-c2ccc(F)cc2)C(=O)C=CC3=O)C1 | 3.3 | selectivity ratio [2]: 0.89; CC50 at 24 h [3]: 3 µM; IC50 [4]: 0.32 µM; selectivity ratio [5]: 9.3 |
| O=C1C=CC(=O)c2cc3c(cc21)COC3 | 193 |  |
| COc1ccc(C2=C(CCC(C)=O)C(=O)c3ccccc3C2=O)cc1 | 109 | selectivity ratio [2]: 1.38; CC50 at 24 h [3]: 79 µM |
| COC(=O)C1(C(=O)OC)Cc2cc3c(cc2C1)C(=O)C(OC)=CC3=O | > 500 |  |
| COC(=O)C1(C(=O)OC)Cc2cc3c(cc2C1)C(=O)C(c1ccccc1Br)=CC3=O | 51.5 | selectivity ratio [2]: 0.07; CC50 at 24 h [3]: 3.8 µM |
| COC(=O)C1(C(=O)OC)Cc2c(C)c3c(c(C)c2C1)C(=O)C=CC3=O | > 500 |  |
| COC(=O)C1(C(=O)OC)Cc2cc3c(cc2C1)C(=O)C=CC3=O | 51.5 | selectivity ratio [2]: 0.03; CC50 at 24 h [3]: 1.6 µM |
| COC(=O)C1(C(=O)OC)Cc2cc3c(c(C(=O)O)c2C1)C(=O)C=CC3=O | > 500 |  |
| COC(=O)C1(C(=O)OC)Cc2cc3c(cc2C1)C(=O)C(C)=C(C)C3=O | > 500 |  |
| COC(=O)C1(C(=O)OC)Cc2cc3c(c(CO[Si](C)(C)C(C)(C)C)c2C1)C(=O)C=CC3=O | > 500 |  |
| COC(=O)C1(C(=O)OC)Cc2cc3c(cc2C1)C(=O)C(c1ccc(C(F)(F)F)cc1)=CC3=O | 362 |  |
| CCCCc1c2c(cc3c1C(=O)C=CC3=O)CC(C(=O)OC)(C(=O)OC)C2 | 64.4 | selectivity ratio [2]: 0.07; CC50 at 24 h [3]: 4.2 µM |
| COC(=O)C1(C(=O)OC)Cc2cc3c(cc2C1)C(=O)c1ccccc1C3=O | > 500 |  |
| COC(=O)C1(C(=O)OC)Cc2cc3c(cc2C1)C(=O)C(Br)=CC3=O | 150 |  |
| COc1ccc2oc3c(c2c1)C(=O)c1ccccc1C3=O | > 500 |  |
| O=C(Cn1ccnc1[N+](=O)[O-])NCc1ccccc1 [BENZNIDAZOLE] |  | CC50 at 24 h [7]: > 1000 µM; IC50 [4]: 8.8 µM |
